Measured values taken from paper PMC9302689 (British Journal of Clinical Pharmacology, 2022).

Test system: healthy male subjects
Test: Pharmaco-EEG
Assay type: in vivo, human
Settings: 12-hour post-dose period
In short: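 Continuous EEG was recorded from 21 electrodes placed by the 10–20 system, with mastoid electrodes replacing the earlobe ones. Recordings followed IPEG guidelines, twice pre-dose and at 0.5–10 h post-dose. Power spectra for Fz-Cz and Pz-O derivations were split into bands to give total band power (μV). Values were ln-transformed, analysed by MMRM over 12 h against pooled placebo, and back-transformed.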

CN1CCC23CCCCC2C1Cc1ccc(C(N)=O)cc13 (stereo not drawn) [ALKS 7119, (9α, 13α)‐17‐methylmorphinan‐3‐carboxamide]
Theta-power Pz-Oz, LSM CFB (75 mg single oral dose): 0.12 Hz
Theta-power Pz-Oz, estimate of difference compared to placebo (75 mg single oral dose): 0.05 [−0.20, 0.28] P = .69 Hz
Alpha-power Fz-Cz, LSM CFB (100 mg single oral dose): 0.06 Hz
Alpha-power Pz-Oz, LSM CFB (100 mg single oral dose): 0.12 Hz
Alpha-power Pz-Oz, estimate of difference compared to placebo (100 mg single oral dose): 0.02 [−0.23, 0.28] P = .85 Hz
Beta-power Fz-Cz, LSM CFB (100 mg single oral dose): 0.08 Hz
Beta-power Fz-Cz, estimate of difference compared to placebo (100 mg single oral dose): −0.03 [−0.25, 0.19] P = .77 Hz
Beta-power Pz-Oz, LSM CFB (100 mg single oral dose): 0.25 Hz
Beta-power Pz-Oz, estimate of difference compared to placebo (100 mg single oral dose): 0.12 [−0.07, 0.32] P = .22 Hz
Delta-power Fz-Cz, LSM CFB (100 mg single oral dose): −0.03 Hz
Delta-power Fz-Cz, estimate of difference compared to placebo (100 mg single oral dose): −0.13 [−0.34, 0.08] P = .22 Hz
Delta-power Pz-Oz, LSM CFB (100 mg single oral dose): 0.08 Hz
Delta-power Pz-Oz, estimate of difference compared to placebo (100 mg single oral dose): 0.02 [−0.21, 0.25] P = .89 Hz
Gamma-power Fz-Cz, LSM CFB (100 mg single oral dose): 0.1 Hz
Gamma-power Fz-Cz, estimate of difference compared to placebo (100 mg single oral dose): <−0.01 [−0.20, 0.21] P = .99 Hz
Gamma-power Pz-Oz, LSM CFB (100 mg single oral dose): 0.27 Hz
Gamma-power Pz-Oz, estimate of difference compared to placebo (100 mg single oral dose): 0.06 [−0.19, 0.32] P = .63 Hz
Theta-power Fz-Cz, LSM CFB (100 mg single oral dose): 0.03 Hz
Theta-power Fz-Cz, estimate of difference compared to placebo (100 mg single oral dose): −0.04 [−0.27, 0.19] P = .72 Hz
Theta-power Pz-Oz, LSM CFB (100 mg single oral dose): 0.14 Hz
Theta-power Pz-Oz, estimate of difference compared to placebo (100 mg single oral dose): 0.08 [−0.16, 0.30] P = .56 Hz
Alpha-power Fz-Cz, LSM CFB (125 mg single oral dose): 0.05 Hz
Alpha-power Fz-Cz, estimate of difference compared to placebo (125 mg single oral dose): −0.17 [−1.24,‐.89] P = .75 Hz
Alpha-power Pz-Oz, LSM CFB (125 mg single oral dose): 0.11 Hz
Alpha-power Pz-Oz, estimate of difference compared to placebo (125 mg single oral dose): 0.01 [−0.25, 0.27] P = .93 Hz
Beta-power Fz-Cz, LSM CFB (125 mg single oral dose): 0.12 Hz
Beta-power Fz-Cz, estimate of difference compared to placebo (125 mg single oral dose): 0.01 [−0.21, 0.23] P = .93 Hz
Beta-power Pz-Oz, LSM CFB (125 mg single oral dose): 0.14 Hz
Beta-power Pz-Oz, estimate of difference compared to placebo (125 mg single oral dose): 0.02 [−0.18, 0.22] P = .87 Hz
Delta-power Fz-Cz, LSM CFB (125 mg single oral dose): 0.09 Hz
Delta-power Fz-Cz, estimate of difference compared to placebo (125 mg single oral dose): −0.01 [0.22, 0.20] P = .90 Hz
Delta-power Pz-Oz, LSM CFB (125 mg single oral dose): 0.22 Hz
Delta-power Pz-Oz, estimate of difference compared to placebo (125 mg single oral dose): 0.15 [−0.08, 0.39] P = .19 Hz
Gamma-power Fz-Cz, LSM CFB (125 mg single oral dose): 0.12 Hz
Gamma-power Fz-Cz, estimate of difference compared to placebo (125 mg single oral dose): 0.02 [−0.18, 0.22] P = .85 Hz
Gamma-power Pz-Oz, LSM CFB (125 mg single oral dose): 0.12 Hz
Gamma-power Pz-Oz, estimate of difference compared to placebo (125 mg single oral dose): −0.09 [−0.35, 0.17] P = .49 Hz
Theta-power Fz-Cz, LSM CFB (125 mg single oral dose): 0.1 Hz
Theta-power Fz-Cz, estimate of difference compared to placebo (125 mg single oral dose): 0.03 [−0.20, 0.25] P = .82 Hz
Theta-power Pz-Oz, LSM CFB (125 mg single oral dose): 0.15 Hz
Theta-power Pz-Oz, estimate of difference compared to placebo (125 mg single oral dose): 0.08 [−0.15, 0.31] P = .50 Hz
Alpha-power Fz-Cz, LSM CFB (150 mg single oral dose): 0.15 Hz
Alpha-power Pz-Oz, LSM CFB (150 mg single oral dose): −0.07 Hz
Alpha-power Pz-Oz, estimate of difference compared to placebo (150 mg single oral dose): −0.17 [−0.43, 0.09] P = .19 Hz
Beta-power Fz-Cz, LSM CFB (150 mg single oral dose): 0.11 Hz
Beta-power Fz-Cz, estimate of difference compared to placebo (150 mg single oral dose): −0.01 [−0.22, 0.22] P = .97 Hz
Beta-power Pz-Oz, LSM CFB (150 mg single oral dose): −0.07 Hz
Beta-power Pz-Oz, estimate of difference compared to placebo (150 mg single oral dose): −0.19 [−0.39, 0.01] P = .06 Hz
Delta-power Fz-Cz, LSM CFB (150 mg single oral dose): −0.08 Hz
Delta-power Fz-Cz, estimate of difference compared to placebo (150 mg single oral dose): −0.19 [−0.41, 0.03] P = .08 Hz
Delta-power Pz-Oz, LSM CFB (150 mg single oral dose): 0.02 Hz
Delta-power Pz-Oz, estimate of difference compared to placebo (150 mg single oral dose): −0.04 [−0.27, 0.19] P = .71 Hz
Gamma-power Fz-Cz, LSM CFB (150 mg single oral dose): 0.14 Hz
Gamma-power Fz-Cz, estimate of difference compared to placebo (150 mg single oral dose): 0.04 [−0.16, 0.24] P = .71 Hz
Gamma-power Pz-Oz, LSM CFB (150 mg single oral dose): 0.09 Hz
Gamma-power Pz-Oz, estimate of difference compared to placebo (150 mg single oral dose): −0.12 [−0.37, 0.14] P = .37 Hz
Theta-power Fz-Cz, LSM CFB (150 mg single oral dose): 0 Hz
Theta-power Fz-Cz, estimate of difference compared to placebo (150 mg single oral dose): −0.07 [−0.31, 0.16] P = .54 Hz
Theta-power Pz-Oz, LSM CFB (150 mg single oral dose): 0 Hz
Theta-power Pz-Oz, estimate of difference compared to placebo (150 mg single oral dose): −0.07 [−0.31, 0.16] P = .53 Hz
Alpha-power Fz-Cz, LSM CFB (175 mg single oral dose): 0.02 Hz
Alpha-power Fz-Cz, estimate of difference compared to placebo (175 mg single oral dose): −0.15 [−1.19, 0.9] P = .78 Hz
Alpha-power Pz-Oz, LSM CFB (175 mg single oral dose): −0.02 Hz
Alpha-power Pz-Oz, estimate of difference compared to placebo (175 mg single oral dose): −0.12 [−0.37, 0.14] P = .36 Hz
Beta-power Fz-Cz, LSM CFB (175 mg single oral dose): 0.08 Hz
Beta-power Fz-Cz, estimate of difference compared to placebo (175 mg single oral dose): −0.04 [−0.26, 0.18] P = .73 Hz
Beta-power Pz-Oz, LSM CFB (175 mg single oral dose): 0.01 Hz
Beta-power Pz-Oz, estimate of difference compared to placebo (175 mg single oral dose): −0.12 [−0.32, 0.08] P = .24 Hz
Delta-power Fz-Cz, LSM CFB (175 mg single oral dose): 0.09 Hz
Delta-power Fz-Cz, estimate of difference compared to placebo (175 mg single oral dose): −0.01 [−0.23, 0.20] P = .91 Hz
Delta-power Pz-Oz, LSM CFB (175 mg single oral dose): −0.07 Hz
Delta-power Pz-Oz, estimate of difference compared to placebo (175 mg single oral dose): −0.13 [−0.36, 0.11] P = .26 Hz
Gamma-power Fz-Cz, LSM CFB (175 mg single oral dose): 0.16 Hz
Gamma-power Fz-Cz, estimate of difference compared to placebo (175 mg single oral dose): 0.06 [−0.14, 0.26] P = .57 Hz
Gamma-power Pz-Oz, LSM CFB (175 mg single oral dose): 0.03 Hz
Gamma-power Pz-Oz, estimate of difference compared to placebo (175 mg single oral dose): −0.18 [−0.43, 0.08] P = .17 Hz
Theta-power Fz-Cz, LSM CFB (175 mg single oral dose): 0.08 Hz
Theta-power Pz-Oz, LSM CFB (175 mg single oral dose): −0.07 Hz
Theta-power Pz-Oz, estimate of difference compared to placebo (175 mg single oral dose): −0.14 [−0.37, 0.10] P = .25 Hz
Alpha-power Fz-Cz, LSM CFB (200 mg single oral dose): 0.01 Hz
Alpha-power Fz-Cz, estimate of difference compared to placebo (200 mg single oral dose): −0.28 [−1.39, 0.82] P = .61 Hz
Alpha-power Pz-Oz, LSM CFB (200 mg single oral dose): 0.24 Hz
Alpha-power Pz-Oz, estimate of difference compared to placebo (200 mg single oral dose): 0.14 [−0.11, 0.40] P = .27 Hz
Beta-power Fz-Cz, LSM CFB (200 mg single oral dose): 0.07 Hz
Beta-power Fz-Cz, estimate of difference compared to placebo (200 mg single oral dose): −0.05 [−0.27, 0.17] P = .67 Hz
Beta-power Pz-Oz, LSM CFB (200 mg single oral dose): 0.2 Hz
Beta-power Pz-Oz, estimate of difference compared to placebo (200 mg single oral dose): 0.07 [−0.12, 0.27] P = .46 Hz
Delta-power Fz-Cz, LSM CFB (200 mg single oral dose): 0.02 Hz
Delta-power Fz-Cz, estimate of difference compared to placebo (200 mg single oral dose): −0.08 [−0.29, 0.13] P = .45 Hz
Delta-power Pz-Oz, LSM CFB (200 mg single oral dose): 0.26 Hz
Delta-power Pz-Oz, estimate of difference compared to placebo (200 mg single oral dose): 0.20 [−0.04, 0.43] P = .10 Hz
Gamma-power Fz-Cz, LSM CFB (200 mg single oral dose): 0.21 Hz
Gamma-power Fz-Cz, estimate of difference compared to placebo (200 mg single oral dose): 0.11 [−0.09, 0.31] P = .29 Hz
Gamma-power Pz-Oz, LSM CFB (200 mg single oral dose): 0.31 Hz
Gamma-power Pz-Oz, estimate of difference compared to placebo (200 mg single oral dose): 0.11 [−0.15, 0.36] P = .40 Hz
Theta-power Fz-Cz, LSM CFB (200 mg single oral dose): 0.07 Hz
Theta-power Pz-Oz, LSM CFB (200 mg single oral dose): 0.25 Hz
Theta-power Pz-Oz, estimate of difference compared to placebo (200 mg single oral dose): 0.18 [−0.05, 0.41] P = .13 Hz
